pIC50: −log10 of the molar value.
Assays:
[1] = target: T1, Integrin alpha-IIb/beta-3 (Homo sapiens, UniProt P08514+P05106); assay: Inhibition of 17.5 uM ADP-induced platelet aggregation of human platelet-rich plasma
Method in brief: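 Aggregation of human platelets in platelet-rich plasma. Values are the average of at least 3 determinations.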

[2] = target: T1, Integrin alpha-IIb/beta-3; assay: Inhibition of thrombin-induced platelet aggregation assay at 20 uM

T1 sequence (P05106 27-788 limits assumed): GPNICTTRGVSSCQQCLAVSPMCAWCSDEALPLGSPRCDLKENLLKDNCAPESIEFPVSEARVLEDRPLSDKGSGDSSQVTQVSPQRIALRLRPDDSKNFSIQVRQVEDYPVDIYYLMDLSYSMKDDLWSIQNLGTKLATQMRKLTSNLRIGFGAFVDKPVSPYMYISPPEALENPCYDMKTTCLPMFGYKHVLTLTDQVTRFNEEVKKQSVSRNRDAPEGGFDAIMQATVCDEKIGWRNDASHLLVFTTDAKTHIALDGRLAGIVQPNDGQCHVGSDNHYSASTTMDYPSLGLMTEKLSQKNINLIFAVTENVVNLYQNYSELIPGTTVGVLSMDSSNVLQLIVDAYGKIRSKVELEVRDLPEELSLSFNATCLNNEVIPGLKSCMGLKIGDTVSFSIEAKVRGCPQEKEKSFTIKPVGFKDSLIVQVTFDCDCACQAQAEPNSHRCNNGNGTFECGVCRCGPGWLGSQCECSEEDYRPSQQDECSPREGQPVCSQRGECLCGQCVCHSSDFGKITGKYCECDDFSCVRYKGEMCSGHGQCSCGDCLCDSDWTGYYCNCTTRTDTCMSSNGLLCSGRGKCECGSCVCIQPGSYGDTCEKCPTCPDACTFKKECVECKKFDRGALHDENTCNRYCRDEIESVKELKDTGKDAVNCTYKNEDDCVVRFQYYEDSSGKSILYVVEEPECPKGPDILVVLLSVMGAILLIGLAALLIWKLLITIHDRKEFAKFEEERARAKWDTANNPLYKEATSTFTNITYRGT
T1 sequence (P08514 32-887 limits assumed): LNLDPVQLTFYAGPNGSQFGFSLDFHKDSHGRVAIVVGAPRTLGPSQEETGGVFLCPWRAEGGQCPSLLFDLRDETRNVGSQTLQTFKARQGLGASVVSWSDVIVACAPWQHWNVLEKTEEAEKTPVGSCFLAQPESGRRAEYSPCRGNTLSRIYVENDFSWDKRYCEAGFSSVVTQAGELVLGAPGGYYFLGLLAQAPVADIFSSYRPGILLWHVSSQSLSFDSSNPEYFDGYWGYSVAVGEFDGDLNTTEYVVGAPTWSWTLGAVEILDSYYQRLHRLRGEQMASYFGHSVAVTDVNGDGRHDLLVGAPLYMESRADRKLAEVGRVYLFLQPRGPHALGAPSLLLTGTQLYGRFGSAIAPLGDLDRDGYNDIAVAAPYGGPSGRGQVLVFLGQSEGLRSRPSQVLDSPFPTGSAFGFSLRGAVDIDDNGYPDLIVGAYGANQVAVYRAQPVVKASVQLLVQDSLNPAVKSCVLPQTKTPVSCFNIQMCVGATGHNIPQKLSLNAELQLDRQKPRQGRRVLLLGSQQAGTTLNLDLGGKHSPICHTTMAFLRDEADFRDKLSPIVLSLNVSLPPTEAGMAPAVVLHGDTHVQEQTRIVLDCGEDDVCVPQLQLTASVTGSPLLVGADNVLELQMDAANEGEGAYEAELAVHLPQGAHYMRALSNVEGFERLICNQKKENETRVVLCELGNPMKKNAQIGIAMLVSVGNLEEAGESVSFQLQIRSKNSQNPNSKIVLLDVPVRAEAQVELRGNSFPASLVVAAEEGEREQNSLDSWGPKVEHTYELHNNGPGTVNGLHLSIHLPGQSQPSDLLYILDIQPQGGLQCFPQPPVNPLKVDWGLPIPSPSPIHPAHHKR
T1 sequence (P08514 891-1039 limits assumed): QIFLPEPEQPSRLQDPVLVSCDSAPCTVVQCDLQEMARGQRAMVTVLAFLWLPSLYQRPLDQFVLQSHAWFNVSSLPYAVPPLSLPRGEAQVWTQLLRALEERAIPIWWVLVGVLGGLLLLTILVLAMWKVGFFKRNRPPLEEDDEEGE

Row | pIC50 [1] | pIC50 [2] | SMILES
1 | 5.89 |  | C[C@H](CC(=O)O)N1CC(=O)N(C(C)(C)C)c2c(Cl)cc(C#Cc3ccc(C(=N)N)cc3)cc2C1=O [(R)-3-[1-tert-Butyl-7-(4-carbamimidoyl-phenylethynyl)-9-chloro-2,5-dioxo-1,2,3,5-tetrahydro-benzo[e][1,4]diazepin-4-yl]-butyric acid]
2 | 7.11 | 6.86 | C[C@@H](CC(=O)O)N1CC(=O)N(C)c2ccc(C#Cc3ccc(C(=N)N)cc3)cc2C1=O [(S)-3-[7-(4-Carbamimidoyl-phenylethynyl)-1-methyl-2,5-dioxo-1,2,3,5-tetrahydro-benzo[e][1,4]diazepin-4-yl]-butyric acid]
3 | 6.80 | 6.50 | C[C@@H](CC(=O)O)N1CC(=O)N(C)c2c(Cl)cc(C#Cc3ccc(C(=N)N)cc3)cc2C1=O [(S)-3-[7-(4-Carbamimidoyl-phenylethynyl)-9-chloro-1-methyl-2,5-dioxo-1,2,3,5-tetrahydro-benzo[e][1,4]diazepin-4-yl]-butyric acid]
4 | 7.47 | 7.22 | C[C@@H](CC(=O)O)N1CC(=O)N(C(C)(C)C)c2c(Cl)cc(C#Cc3ccc(C(=N)N)cc3)cc2C1=O [(S)-3-[1-tert-Butyl-7-(4-carbamimidoyl-phenylethynyl)-9-chloro-2,5-dioxo-1,2,3,5-tetrahydro-benzo[e][1,4]diazepin-4-yl]-butyric acid]
5 | 6.09 |  | C[C@H](CC(=O)O)N1CC(=O)N(C)c2ccc(C#Cc3ccc(C(=N)N)cc3)cc2C1=O [(R)-3-[7-(4-Carbamimidoyl-phenylethynyl)-1-methyl-2,5-dioxo-1,2,3,5-tetrahydro-benzo[e][1,4]diazepin-4-yl]-butyric acid]
6 |  | 6.67 | CN1C(=O)CN(CCC(=O)O)C(=O)c2cc(C#Cc3ccc(C(=N)N)cc3)ccc21 [3-[7-(4-Carbamimidoyl-phenylethynyl)-1-methyl-2,5-dioxo-1,2,3,5-tetrahydro-benzo[e][1,4]diazepin-4-yl]-propionic acid(G6249)]
7 | 7.04 |  | C[C@@H](CC(=O)O)N1CC(=O)N(C(C)(C)C)c2ccc(C#Cc3ccc(C(=N)N)cc3)cc2C1=O [(S)-3-[1-tert-Butyl-7-(4-carbamimidoyl-phenylethynyl)-2,5-dioxo-1,2,3,5-tetrahydro-benzo[e][1,4]diazepin-4-yl]-butyric acid]

Source: BindingDB's records for doi:10.1021/jm960652r (Genentech, 1997)
